# Data from ChEMBL document CHEMBL1135657, “Novel dual inhibitors of AChE and MAO derived from hydroxy aminoindan and phenethylamine as potential treatment for Alzheimer's disease” (J Med Chem, 2002).
# Experiments:
# [1] = target: T1, Amine oxidase [flavin-containing] A (Rattus norvegicus, UniProt P21396); test: In vitro inhibitory concentration against Monoamine oxidase A of rat brain homogenates; value ranges from 1.8-2.4; assay type: tissue-based
# T1 sequence (P21396 whole entry): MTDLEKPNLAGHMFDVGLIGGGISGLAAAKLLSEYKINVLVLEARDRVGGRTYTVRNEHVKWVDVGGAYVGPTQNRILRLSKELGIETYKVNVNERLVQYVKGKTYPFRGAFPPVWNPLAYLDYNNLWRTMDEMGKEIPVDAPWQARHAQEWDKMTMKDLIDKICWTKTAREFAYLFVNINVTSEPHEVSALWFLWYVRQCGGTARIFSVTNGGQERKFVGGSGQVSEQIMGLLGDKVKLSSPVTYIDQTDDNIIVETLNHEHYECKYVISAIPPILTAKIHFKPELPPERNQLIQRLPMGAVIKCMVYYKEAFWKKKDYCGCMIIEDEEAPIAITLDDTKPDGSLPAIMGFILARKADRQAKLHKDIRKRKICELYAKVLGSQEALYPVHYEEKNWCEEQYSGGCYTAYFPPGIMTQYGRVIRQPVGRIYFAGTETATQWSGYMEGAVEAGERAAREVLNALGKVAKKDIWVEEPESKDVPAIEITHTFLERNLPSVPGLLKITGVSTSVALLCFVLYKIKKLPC
# [2] = target: T2, Acetylcholinesterase (Homo sapiens, UniProt P22303); test: In vitro inhibitory concentration against purified Acetylcholinesterase of human erythrocytes; value ranges from 2.2-10.1
# T2 sequence (P22303 whole entry): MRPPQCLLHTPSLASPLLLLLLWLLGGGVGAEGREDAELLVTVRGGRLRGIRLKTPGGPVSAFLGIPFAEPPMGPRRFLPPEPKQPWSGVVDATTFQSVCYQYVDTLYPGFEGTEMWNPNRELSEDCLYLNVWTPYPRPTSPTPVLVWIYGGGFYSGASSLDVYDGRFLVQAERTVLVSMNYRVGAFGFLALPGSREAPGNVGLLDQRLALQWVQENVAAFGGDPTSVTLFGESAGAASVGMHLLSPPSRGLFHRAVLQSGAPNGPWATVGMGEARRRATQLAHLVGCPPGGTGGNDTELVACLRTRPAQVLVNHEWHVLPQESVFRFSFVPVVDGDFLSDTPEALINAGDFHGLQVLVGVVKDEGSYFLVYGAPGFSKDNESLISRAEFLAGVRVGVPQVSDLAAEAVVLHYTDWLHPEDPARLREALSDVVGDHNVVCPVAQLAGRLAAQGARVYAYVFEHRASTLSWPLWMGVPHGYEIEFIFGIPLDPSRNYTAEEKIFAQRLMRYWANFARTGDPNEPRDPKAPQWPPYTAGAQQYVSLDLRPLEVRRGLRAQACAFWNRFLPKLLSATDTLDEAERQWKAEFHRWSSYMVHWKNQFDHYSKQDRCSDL
# [3] = target: T3, Butyrylcholinesterase (Equus caballus, UniProt Q9N1N9); test: In vitro inhibitory concentration against Butyrylcholinesterase of horse serum; value ranges from 0.71-0.86
# T3 sequence (Q9N1N9 whole entry): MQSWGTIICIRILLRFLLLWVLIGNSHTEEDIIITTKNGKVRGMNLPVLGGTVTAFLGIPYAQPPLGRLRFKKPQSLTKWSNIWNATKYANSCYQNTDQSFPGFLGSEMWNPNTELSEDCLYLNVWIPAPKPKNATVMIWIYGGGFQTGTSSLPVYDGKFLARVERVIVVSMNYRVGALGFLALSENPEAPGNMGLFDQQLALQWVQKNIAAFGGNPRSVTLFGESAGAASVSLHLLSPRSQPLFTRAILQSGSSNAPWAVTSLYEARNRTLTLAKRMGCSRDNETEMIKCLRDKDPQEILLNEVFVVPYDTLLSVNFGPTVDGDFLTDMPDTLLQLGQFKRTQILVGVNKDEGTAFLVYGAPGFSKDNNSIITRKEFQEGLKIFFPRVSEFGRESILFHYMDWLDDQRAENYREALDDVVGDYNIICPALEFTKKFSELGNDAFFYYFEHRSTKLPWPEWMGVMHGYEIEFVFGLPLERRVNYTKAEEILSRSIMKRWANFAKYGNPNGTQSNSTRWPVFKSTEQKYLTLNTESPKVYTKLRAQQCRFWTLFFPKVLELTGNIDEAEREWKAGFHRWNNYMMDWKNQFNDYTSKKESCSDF
# Procedure, shortened: (§1)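 Ellman assay followed, with 200 µM butyrylthiocholine as substrate. Runs were in triplicate with four-point dose-response curves. IC50 and fiducial limits came from log concentration versus % inhibition.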
# [4] = target: T4, Amine oxidase [flavin-containing] B (Rattus norvegicus, UniProt P19643); test: In vitro inhibitory concentration against Monoamine oxidase B of rat brain homogenates; assay type: tissue-based
# T4 sequence (P19643 whole entry): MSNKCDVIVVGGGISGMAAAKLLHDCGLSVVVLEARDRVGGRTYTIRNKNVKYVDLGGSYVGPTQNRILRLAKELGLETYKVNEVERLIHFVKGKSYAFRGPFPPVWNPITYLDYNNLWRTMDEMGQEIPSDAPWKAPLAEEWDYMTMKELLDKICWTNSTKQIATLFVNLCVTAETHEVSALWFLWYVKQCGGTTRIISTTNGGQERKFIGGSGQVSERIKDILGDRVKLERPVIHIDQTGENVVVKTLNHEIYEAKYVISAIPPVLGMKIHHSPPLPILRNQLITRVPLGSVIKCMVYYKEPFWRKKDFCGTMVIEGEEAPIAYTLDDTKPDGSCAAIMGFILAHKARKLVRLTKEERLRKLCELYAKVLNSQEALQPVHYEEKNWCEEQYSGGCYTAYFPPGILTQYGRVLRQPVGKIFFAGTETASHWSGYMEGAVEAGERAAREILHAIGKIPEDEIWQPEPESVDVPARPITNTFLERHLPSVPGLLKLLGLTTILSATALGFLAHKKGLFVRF
# [5] = target: T1, Amine oxidase [flavin-containing] A; test: In vitro inhibitory concentration against Monoamine oxidase A of rat brain homogenates; value ranges from 0.005-0.012; assay type: tissue-based
# [6] = target: T4, Amine oxidase [flavin-containing] B; test: In vitro inhibitory concentration against Monoamine oxidase B of rat brain homogenates; value ranges from 0.7-1.3; assay type: tissue-based
# [7] = target: T1, Amine oxidase [flavin-containing] A; test: In vitro inhibitory concentration against Monoamine oxidase A of rat brain homogenates; value ranges from 0.5-1.6; assay type: tissue-based
# [8] = target: T1, Amine oxidase [flavin-containing] A; test: In vitro inhibitory concentration against Monoamine oxidase A of rat brain homogenates; assay type: tissue-based
# [9] = target: T3, Butyrylcholinesterase; test: In vitro inhibitory concentration against Butyrylcholinesterase of horse serum; value ranges from […]; procedure, shortened: as §1
# [10] = target: T2, Acetylcholinesterase; test: In vitro inhibitory concentration against purified Acetylcholinesterase of human erythrocytes; value ranges from 3.87-11.9
# [11] = target: T4, Amine oxidase [flavin-containing] B; test: In vitro inhibitory concentration against Monoamine oxidase B of rat brain homogenates; value ranges from 0.4-1.3; assay type: tissue-based
# [12] = target: T1, Amine oxidase [flavin-containing] A; test: In vitro inhibitory concentration against Monoamine oxidase A of rat brain homogenates; value ranges from 0.5-1.4; assay type: tissue-based
# [13] = target: T2, Acetylcholinesterase; test: In vitro inhibitory concentration against purified Acetylcholinesterase of human erythrocytes; value ranges from 7.3-50.4
# [14] = target: T1, Amine oxidase [flavin-containing] A; test: In vitro inhibitory concentration against Monoamine oxidase A of rat brain homogenates; value ranges from 230-820; assay type: tissue-based
# [15] = target: T2, Acetylcholinesterase; test: In vitro inhibitory concentration against purified Acetylcholinesterase of human erythrocytes; value ranges from 0.16-0.18
# [16] = target: T3, Butyrylcholinesterase; test: In vitro inhibitory concentration against Butyrylcholinesterase of horse serum; value ranges from 0.23-0.26; procedure, shortened: as §1
# [17] = target: T4, Amine oxidase [flavin-containing] B; set-up: species or system Brain
# [18] = target: T3, Butyrylcholinesterase; test: In vitro inhibitory concentration against Butyrylcholinesterase of horse serum; value ranges from 0.22-1.54; procedure, shortened: as §1
# [19] = target: T1, Amine oxidase [flavin-containing] A; test: In vitro inhibitory concentration against Monoamine oxidase A of rat brain homogenates; value ranges from 1.7-3.9; assay type: tissue-based
# [20] = target: T3, Butyrylcholinesterase; test: In vitro inhibitory concentration against Butyrylcholinesterase of horse serum; value ranges from 1.63-2.45; procedure, shortened: as §1
# [21] = target: T1, Amine oxidase [flavin-containing] A; test: In vitro inhibitory concentration against Monoamine oxidase A of rat brain homogenates; value ranges from 4.3-7.3; assay type: tissue-based
# [22] = target: T2, Acetylcholinesterase; test: In vitro inhibitory concentration against purified Acetylcholinesterase of human erythrocytes; value ranges from […]-[…]
# [23] = target: T3, Butyrylcholinesterase; test: In vitro inhibitory concentration against Butyrylcholinesterase of horse serum; value ranges from 4.8-73.9; procedure, shortened: as §1
# [24] = target: T2, Acetylcholinesterase; test: In vitro inhibitory concentration against purified Acetylcholinesterase of human erythrocytes; value ranges from 2.0-15.2
# [25] = target: T2, Acetylcholinesterase; test: In vitro inhibitory concentration against purified Acetylcholinesterase of human erythrocytes; value ranges from 2.2-6.4
# [26] = target: T2, Acetylcholinesterase; test: In vitro inhibitory concentration against purified Acetylcholinesterase of human erythrocytes; value ranges from 4.6-25.8
# [27] = target: T1, Amine oxidase [flavin-containing] A; test: In vitro inhibitory concentration against Monoamine oxidase A of rat brain homogenates; value ranges from 0.47; assay type: tissue-based
# [28] = target: T1, Amine oxidase [flavin-containing] A; test: In vitro inhibitory concentration against Monoamine oxidase A of rat brain homogenates; value ranges from 0.28-0.34; assay type: tissue-based
# [29] = target: T2, Acetylcholinesterase; test: In vitro inhibitory concentration against purified Acetylcholinesterase of human erythrocytes; value ranges from 1.66-3.14
# [30] = target: T2, Acetylcholinesterase; test: In vitro inhibitory concentration against purified Acetylcholinesterase of human erythrocytes; value ranges from 33.2-96.7
# [31] = target: T2, Acetylcholinesterase; test: In vitro inhibitory concentration against purified Acetylcholinesterase of human erythrocytes; value ranges from 13.6-198
# [32] = target: T3, Butyrylcholinesterase; test: In vitro inhibitory concentration against Butyrylcholinesterase of horse serum; value ranges from 2.77-15.4; procedure, shortened: as §1
# [33] = target: T2, Acetylcholinesterase
# [34] = target: T1, Amine oxidase [flavin-containing] A; test: In vitro inhibitory concentration against Monoamine oxidase A of rat brain homogenates; value ranges from 75-240; assay type: tissue-based
# [35] = target: T2, Acetylcholinesterase; test: In vitro inhibitory concentration against purified Acetylcholinesterase of human erythrocytes
# [36] = target: T4, Amine oxidase [flavin-containing] B; test: In vitro inhibitory concentration against Monoamine oxidase B of rat brain homogenates; value ranges from 77-123
# [37] = target: T2, Acetylcholinesterase; test: In vitro inhibitory concentration against purified Acetylcholinesterase of human erythrocytes; value ranges from 8.6-49.9
# [38] = target: T1, Amine oxidase [flavin-containing] A; test: In vitro inhibitory concentration against Monoamine oxidase A of rat brain homogenates; value ranges from 560-1000; assay type: tissue-based
# [39] = target: T4, Amine oxidase [flavin-containing] B; test: In vitro inhibitory concentration against Monoamine oxidase B of rat brain homogenates; value ranges from 200-1400; assay type: tissue-based
# [40] = target: T3, Butyrylcholinesterase
# [41] = target: T4, Amine oxidase [flavin-containing] B; test: In vitro inhibitory concentration against Monoamine oxidase B of rat brain homogenates; value ranges from 360-470; assay type: tissue-based
# [42] = target: T2, Acetylcholinesterase; test: In vitro inhibitory concentration against purified Acetylcholinesterase of human erythrocytes; value ranges from 6.4-45.9
# [43] = target: T3, Butyrylcholinesterase; test: In vitro inhibitory concentration against Butyrylcholinesterase of horse serum; value ranges from 6.3-52.4; procedure, shortened: as §1
# [44] = target: T1, Amine oxidase [flavin-containing] A; test: In vitro inhibitory concentration against Monoamine oxidase A of rat brain homogenates; value ranges from 170-340; assay type: tissue-based
# [45] = target: T3, Butyrylcholinesterase; test: In vitro inhibitory concentration against Butyrylcholinesterase of horse serum; value ranges from 5.02-12.2; procedure, shortened: as §1
# [46] = target: T2, Acetylcholinesterase; test: In vitro inhibitory concentration against purified Acetylcholinesterase of human erythrocytes; value ranges from 7.81-39.2
smiles,measurement,setting,value
C#CCNC1CCc2ccc(OC(=O)N(C)C)cc2C1 (stereo not given),IC50,[1],2 µM
same,IC50,[2],4.1 µM
same,IC50,[3],0.77 µM
same,IC50,[4],1000 µM
C#CCN(C)C1CCc2c(O)cccc21 (stereo not given),IC50,[5],0.008 µM
C#CCNC1CCc2c(O)cccc21 (stereo not given),IC50,[6],0.9 µM
same,IC50,[7],0.9 µM
CCN(C)C(=O)Oc1ccc2c(c1)C(N)CCC2 (stereo not given),IC50,[8],1000 µM
same,IC50,[9],5.41 µM
same,IC50,[10],6.22 µM
C#CCN(C)CCc1cccc(OC(=O)N(C)CC)c1,IC50,[11],0.8 µM
same,IC50,[12],0.8 µM
same,IC50,[13],16.6 µM
C#CC(C)NCCc1cccc(OC(=O)N(C)C)c1 (stereo not given),IC50,[14],440 µM
same,IC50,[15],0.17 µM
same,IC50,[4],> 1000 µM
same,IC50,[16],0.24 µM
C#CCNCCc1cccc(OC(=O)N(C)CC)c1,IC50,[17],7.8 µM
same,IC50,[18],0.54 µM
same,IC50,[19],2.6 µM
CCN(C)C(=O)Oc1ccc2c(c1)[C@H](N)CC2,IC50,[20],1.96 µM
same,IC50,[21],5.6 µM
same,IC50,[22],6.14 µM
same,IC50,[4],> 1000 µM
C#CCN[C@H]1CCc2ccc(OC(=O)N(C)CCC)cc21,IC50,[8],> 1000 µM
same,IC50,[23],12.4 µM
same,IC50,[24],8.5 µM
same,IC50,[4],> 1000 µM
C#CCN(C)[C@@H](C)Cc1cccc(OC(=O)N(C)CCCCCC)c1,IC50,[25],3.4 µM
C#CCN[C@H]1CCc2ccc(OC(=O)N(C)CCCC)cc21,IC50,[26],9.3 µM
C#CCNC1CCc2ccc(O)cc21 (stereo not given),IC50,[27],0.67 µM
C#CCN[C@@H]1CCc2ccc(O)cc21,IC50,[28],0.3 µM
CN(C)C(=O)Oc1ccc2c(c1)C(N(C)C)CC2 (stereo not given),IC50,[29],2.15 µM
C#CCNC1CCc2cccc(OC(=O)N(C)CCC)c21 (stereo not given),IC50,[30],45.8 µM
C#CCNC1CCc2ccc(OC(=O)N(C)C3CCCCC3)cc21 (stereo not given),IC50,[31],41.2 µM
same,IC50,[32],5.56 µM
C#CCNC1CCc2c(Cl)cc(OC(=O)N(C)CC)cc21 (stereo not given),IC50,[33],25.5 µM
C#CCNC1CCc2ccc(OC(=S)N(C)C)cc21 (stereo not given),IC50,[34],130 µM
same,IC50,[35],> 500 µM
same,IC50,[36],98 µM
C#CCN(CC)C1CCc2ccc(OC(=O)N(C)C)cc21 (stereo not given),IC50,[37],17.9 µM
C#CCNC1CCc2ccc(OC(=O)N(C)C)cc21 (stereo not given),IC50,[38],750 µM
same,IC50,[39],530 µM
same,IC50,[40],2.07 µM
C#CCNC1CCc2ccc(OC(=O)N(C)CCC)cc21 (stereo not given),IC50,[41],410 µM
same,IC50,[42],14.6 µM
same,IC50,[43],14.8 µM
same,IC50,[44],240 µM
C#CCNC1CCc2ccc(OC(=O)N(C)CCCCCC)cc21 (stereo not given),IC50,[45],7.5 µM
same,IC50,[46],15.7 µM
